Experimental data: paper PMC5189983 (Biomaterials, 2016)

Assays:
[1] = tested on: EAE; assay: EAE mouse model of MS; assay type: in vivo, C57BL/6 female mice; conditions: 50 µg free GpG on days 5, 10, and 15
[2] = tested on: 2D2 CD4+ T cells; assay: DC/2D2 T cell co-culture, T cell proliferation; assay type: cell-based, mice; conditions: 48 hours co-culture, dye dilution
Outline: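 Splenic CD11c+ DCs from female C57BL/6 mice were isolated by positive selection and plated at 100,000/well in RPMI 1640 with 10% FBS at 37°C and 5% CO2. They were stimulated with CpG (5 µg/mL) plus complex or free controls for 24 h. Splenic CD4+ T cells from 2D2 mice were isolated by negative selection and labelled with eFluor 670 dye. They were co-cultured with the DCs for 48 h, then stained with DAPI and anti-CD4, and dye dilution was read by flow cytometry.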

| Substance | therapeutic effect relative to untreated mice [1] | CD4+ T cell proliferation [2] |
| --- | --- | --- |
| 5’-TGACTGTGAAGGTTAGAGATGA-3’ (DNA TGACTGTGAAGGTTAGAGATGA; chemistry not given here) [GpG] | no therapeutic effect |  |
| 5’-TCCATGACGTTCCTGACGTT-3’ [CpG] |  | did not cause any proliferation |
